Entries after “also recorded” stand apart in the source; their conditions may differ.

In assay [1] the target is T1, CypA (Homo sapiens, UniProt P62937). Nature of the assay: protease-free PPIase assay, CypA. Format: biochemical. As to conditions: 35 mM HEPES pH 7.8, 283 K, Suc-Ala-Ala-Pro-Phe-pNA 60 μM.
The target in the next assay is Human CypB (Homo sapiens, UniProt P23284). The assay can be described thus: protease-free PPIase assay, CypB. Format: biochemical. As to conditions: up to a concentration of 30 μM.
Chain of Human CypB (P23284 34-216): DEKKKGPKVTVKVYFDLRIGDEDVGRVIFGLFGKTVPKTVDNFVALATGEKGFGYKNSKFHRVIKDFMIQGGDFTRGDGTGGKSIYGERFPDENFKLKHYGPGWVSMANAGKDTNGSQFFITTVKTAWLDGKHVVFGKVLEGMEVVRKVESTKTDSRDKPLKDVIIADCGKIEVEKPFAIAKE
Assay [2] concerns RANTES-induced migration of mouse CD4+ T cells. The assay can be described thus: Boyden chamber chemotaxis assay, RANTES-induced. In kind it is cell-based. Particulars: 1 ng/ml mouse RANTES, activated mouse CD4+ T cells (data not shown).
The target of another assay is mouse (His)6-CypC (Mus musculus, UniProt P30412). Nature of the assay: protease-free PPIase assay, CypC. In kind it is biochemical.
Chain of mouse (His)6-CypC (P30412 whole entry): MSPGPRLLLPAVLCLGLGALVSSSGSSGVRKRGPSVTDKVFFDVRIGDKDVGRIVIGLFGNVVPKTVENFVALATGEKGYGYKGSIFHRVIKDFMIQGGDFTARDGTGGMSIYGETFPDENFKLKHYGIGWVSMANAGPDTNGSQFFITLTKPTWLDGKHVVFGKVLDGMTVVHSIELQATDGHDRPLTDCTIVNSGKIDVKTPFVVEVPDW
The target in assay [3] is T1, CypA. Nature of the assay: isothermal titration calorimetry. Format: binding. On the technique in general: ITC needs no label: the signal is the heat of the interaction.
Assay [4] in a line: ITC control titration of CsA with compound 1. Format: binding. As to conditions: syringe 1, cell CsA; n.s. = no signal of heat formation.
In a further assay the target is Par14 (Homo sapiens, UniProt Q9Y237). Nature of the assay: PPIase inhibition, Par14. Format: biochemical.
Chain of Par14 (Q9Y237 whole entry): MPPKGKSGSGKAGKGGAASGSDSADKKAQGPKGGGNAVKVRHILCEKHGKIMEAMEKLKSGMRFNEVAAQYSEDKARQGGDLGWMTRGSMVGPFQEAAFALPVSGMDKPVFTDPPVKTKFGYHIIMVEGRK
The target in a further assay is FKBP12 (Homo sapiens, UniProt P62942). The assay can be described thus: PPIase inhibition, FKBP12. Format: biochemical.
Chain of FKBP12 (P62942 whole entry, species assumed): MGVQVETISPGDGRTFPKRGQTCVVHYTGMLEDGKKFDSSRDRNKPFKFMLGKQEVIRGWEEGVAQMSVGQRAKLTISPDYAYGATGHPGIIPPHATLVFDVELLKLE
In assay [5] the test system is CypA-induced chemotaxis of mouse CD4+ T cells. Nature of the assay: Boyden chamber chemotaxis assay, CypA-induced. Format: cell-based. Particulars: 2 μM compound, 100 ng/ml CypA, activated mouse CD4+ T cells, 50 min. Put shortly: (§1)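 Mouse spleen cells (3×10^6/well) stimulated overnight with ConA 10 μg/ml in Click's medium + 5% FCS, 37°C, 5% CO2; CD4+ T cells isolated by MACS negative depletion. 104 cells placed in upper wells of 48-well Boyden chamber (5-μm polycarbonate membrane). Lower wells: RPMI-1640 + 1% BSA with recombinant human CypA or recombinant CypB. Test compound added to top and bottom wells. 50 min, 37°C. Membrane Wright-Giemsa stained; chemotactic index = migrated cells/mean medium-alone.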

Assay [6] deals with CypB-induced chemotaxis of mouse CD4+ T cells. Nature of the assay: Boyden chamber chemotaxis assay, CypB-induced. Format: cell-based. As to conditions: 2 μM compound, 200 ng/ml CypB, activated mouse CD4+ T cells, 50 min. The gist of the method:
as §1

T1 sequence (P62937 whole entry): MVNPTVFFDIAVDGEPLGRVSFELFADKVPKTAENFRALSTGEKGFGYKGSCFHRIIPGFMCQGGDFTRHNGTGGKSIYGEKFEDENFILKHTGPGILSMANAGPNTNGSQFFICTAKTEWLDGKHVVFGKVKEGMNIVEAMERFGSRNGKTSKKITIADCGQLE

At CypA [1], [O-(CF-NH(CH2)2NHC(O)CH2-)D-Ser]^8CsA came in with a Ki of 0.0024 ± 0.0003 µM.
In the case of `O=C(c1cc(-c2cc(F)cc([N+](=O)[O-])c2O)cc([N+](=O)[O-])c1O)C1CCc2ccccc21` (stereo not shown) [Compound 1], on Human CypB, the “response of PPIase activity of CypB” value is on record as “did not respond”. For the same molecule, the “effect on RANTES-induced cell migration” value in assay [2] is recorded as “not impacted”. Also, the Ki at mouse (His)6-CypC (CypC, 35 mM HEPES pH 7.8, 283 K, Suc-Ala-Ala-Pro-Phe-pNA 60 μM) is > 100 µM; on FKBP12, 38 ± 8 µM. Moreover, the “response of PPIase activity of CypC” value at mouse (His)6-CypC (up to a concentration of 30 μM) is listed as “did not respond”. Further, the “association constant KA” value at CypA [3] (competition ITC approach, calculated by eq. 2, 293 K) is 44000 M⁻¹. The “binding enthalpy ΔH” value on CypA [3] (competition ITC approach, calculated by eq. 3, 293 K) is -2.8 kcal/mol. The Kd at CypA [3] (read-out: dissociation constant KD, ITC probe of CsA/compound 1 competition) was 22.6 µM. In assay [4], the KA result is “n.s”. In addition, the “influence on Par14” value on Par14 is “does not influence”. In assay [5], the “inhibition of CypA-induced chemotaxis” value is reported as “almost completely; also recorded: specifically inhibited”. In addition, the “effect on CypB-induced chemotaxis” value in assay [6] is reported as “barely impacted; also recorded: not influenced”.

As usually defined, the Ki is the dissociation constant of the complex between target and ligand, obtained from inhibition or displacement. High values mean weaker binding, low ones tighter binding. Usually Kd stands for the constant that tells how readily two partners part at equilibrium.

(Values after article PMC2753677 (Biochemistry, 2009).)
